Experimental data as given in ChEMBL document CHEMBL4118265, “A cascade synthesis, in vitro cholinesterases inhibitory activity and docking studies of novel Tacrine-pyranopyrazole derivatives” (Bioorg Med Chem Lett, 2018).
pIC50: −log10 of the molar value.

How the values were obtained:
[1] = biological target: Acetylcholinesterase (Electrophorus electricus, UniProt O42275); test: Inhibition of electric eel AChE using acetylthiocholine iodide as substrate preincubated for 15 mins followed by substrate addition measured every 5 mins for 15 mins by spectrophotometric method
[2] = biological target: Cholinesterase (Equus caballus, UniProt P81908); test: Inhibition of horse serum BChE using butyrylthiocholine chloride as substrate preincubated for 15 mins followed by substrate addition measured every 5 mins for 15 mins by spectrophotometric method
Method in brief: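 BChE (6.85 x10-3 U) in 100 mM sodium phosphate pH 8.0 was preincubated 15 min at 25 °C with compound at several concentrations in methanol. DTNB (0.5 mM) and butyrylthiocholine chloride (0.2 mM) were then added. A412 read every 5 min for 15 min. IC50 derived from percent inhibition versus a methanol blank; mean ± SD of triplicates.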

[3] = Selectivity ratio of IC50 for horse serum BChE to IC50 for electric eel AChE
[4] = biological target: Cholinesterase (Equus caballus) (UniProt P81908); test: Inhibition of horse serum BChE at 0.391 ug using butyrylthiocholine chloride as substrate preincubated for 15 mins followed by substrate addition measured every 5 mins for 15 mins by spectrophotometric method relative to control
Method in brief: (§1)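 Ellman colorimetric assay. Compound in methanol (10 µl) was mixed with 150 µl 100 mM sodium phosphate pH 8.0 and BChE (6.85 x10-3 U) and held 15 min at 25 °C. DTNB (0.5 mM) was added, then butyrylthiocholine chloride (0.2 mM) to start the reaction. A412 read every 5 min for 15 min, in triplicate. Percent inhibition = (E−S)/E×100 against a methanol blank.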

[5] = biological target: Cholinesterase (Equus caballus) (UniProt P81908); test: Inhibition of horse serum BChE at 0.781 ug using butyrylthiocholine chloride as substrate preincubated for 15 mins followed by substrate addition measured every 5 mins for 15 mins by spectrophotometric method relative to control; method in brief: as §1
[6] = biological target: Cholinesterase (Equus caballus) (UniProt P81908); test: Inhibition of horse serum BChE at 1.563 ug using butyrylthiocholine chloride as substrate preincubated for 15 mins followed by substrate addition measured every 5 mins for 15 mins by spectrophotometric method relative to control; method in brief: as §1
[7] = biological target: Cholinesterase (Equus caballus) (UniProt P81908); test: Inhibition of horse serum BChE at 3.125 ug using butyrylthiocholine chloride as substrate preincubated for 15 mins followed by substrate addition measured every 5 mins for 15 mins by spectrophotometric method relative to control; method in brief: as §1
[8] = biological target: Cholinesterase (Equus caballus) (UniProt P81908); test: Inhibition of horse serum BChE at 6.25 ug using butyrylthiocholine chloride as substrate preincubated for 15 mins followed by substrate addition measured every 5 mins for 15 mins by spectrophotometric method relative to control; method in brief: as §1
[9] = biological target: Cholinesterase (Equus caballus) (UniProt P81908); test: Inhibition of horse serum BChE at 12.5 ug using butyrylthiocholine chloride as substrate preincubated for 15 mins followed by substrate addition measured every 5 mins for 15 mins by spectrophotometric method relative to control
Method in brief: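 Ellman colorimetric assay. DTNB (0.5 mM) was added, then butyrylthiocholine chloride (0.2 mM) to start the reaction. A412 read every 5 min for 15 min, in triplicate. Percent inhibition = (E−S)/E×100 against a methanol blank.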

[10] = biological target: Cholinesterase (Equus caballus) (UniProt P81908); test: Inhibition of horse serum BChE at 25 ug using butyrylthiocholine chloride as substrate preincubated for 15 mins followed by substrate addition measured every 5 mins for 15 mins by spectrophotometric method relative to control; method in brief: as §1
[11] = biological target: Acetylcholinesterase (Electrophorus electricus) (UniProt O42275); test: Inhibition of electric eel AChE at 0.006 ug using acetylthiocholine iodide as substrate preincubated for 15 mins followed by substrate addition measured every 5 mins for 15 mins by spectrophotometric method relative to control
Method in brief: as §1, with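 “AChE (5.32” for “BChE (6.85”, “acetylthiocholine iodide (0.71” for “butyrylthiocholine chloride (0.2”, “Thiolate formation” for “A412”, “read at 412 nm” for “read”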

[12] = biological target: Acetylcholinesterase (Electrophorus electricus) (UniProt O42275); test: Inhibition of electric eel AChE at 0.012 ug using acetylthiocholine iodide as substrate preincubated for 15 mins followed by substrate addition measured every 5 mins for 15 mins by spectrophotometric method relative to control
Method in brief: as §1, with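 “AChE (5.32” for “BChE (6.85”, “acetylthiocholine iodide (0.71” for “butyrylthiocholine chloride (0.2”, “Thiolate formation” for “A412”, “read at 412 nm” for “read”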

Sequence of Cholinesterase (P81908 whole entry): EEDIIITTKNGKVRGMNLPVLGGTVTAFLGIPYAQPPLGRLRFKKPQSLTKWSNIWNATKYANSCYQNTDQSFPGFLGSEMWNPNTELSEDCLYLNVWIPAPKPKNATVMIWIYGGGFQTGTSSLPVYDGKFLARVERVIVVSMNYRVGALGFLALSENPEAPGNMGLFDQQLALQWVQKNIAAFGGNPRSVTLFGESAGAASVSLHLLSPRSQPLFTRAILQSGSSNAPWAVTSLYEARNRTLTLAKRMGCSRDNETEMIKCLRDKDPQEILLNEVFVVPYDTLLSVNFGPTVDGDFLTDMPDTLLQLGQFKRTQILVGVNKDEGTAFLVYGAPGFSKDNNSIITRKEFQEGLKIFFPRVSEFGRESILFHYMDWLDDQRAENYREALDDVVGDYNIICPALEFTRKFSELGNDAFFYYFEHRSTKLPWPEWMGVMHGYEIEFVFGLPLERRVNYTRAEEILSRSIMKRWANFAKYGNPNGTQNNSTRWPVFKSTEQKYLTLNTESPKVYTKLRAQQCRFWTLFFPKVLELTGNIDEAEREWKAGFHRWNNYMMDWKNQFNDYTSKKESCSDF
Sequence of Cholinesterase (Equus caballus) (P81908 whole entry): as above
Sequence of Acetylcholinesterase (Electrophorus electricus) (O42275 24-633 limits assumed): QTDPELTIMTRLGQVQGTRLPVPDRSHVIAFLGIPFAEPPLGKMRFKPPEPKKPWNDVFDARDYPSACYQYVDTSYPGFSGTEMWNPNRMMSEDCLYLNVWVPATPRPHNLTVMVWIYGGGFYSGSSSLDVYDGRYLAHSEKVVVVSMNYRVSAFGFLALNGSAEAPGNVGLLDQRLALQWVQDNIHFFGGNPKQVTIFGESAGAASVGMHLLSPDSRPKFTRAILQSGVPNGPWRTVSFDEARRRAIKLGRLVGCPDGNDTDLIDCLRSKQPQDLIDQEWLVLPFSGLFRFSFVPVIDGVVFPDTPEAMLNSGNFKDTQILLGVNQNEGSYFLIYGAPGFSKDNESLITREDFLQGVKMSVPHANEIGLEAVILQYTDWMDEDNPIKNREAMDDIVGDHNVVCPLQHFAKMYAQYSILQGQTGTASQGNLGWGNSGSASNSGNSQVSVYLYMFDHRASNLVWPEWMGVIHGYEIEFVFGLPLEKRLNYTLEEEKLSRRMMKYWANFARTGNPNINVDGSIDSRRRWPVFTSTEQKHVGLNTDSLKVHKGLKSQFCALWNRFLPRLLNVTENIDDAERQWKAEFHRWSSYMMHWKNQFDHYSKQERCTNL
Sequence of Acetylcholinesterase (O42275 whole entry): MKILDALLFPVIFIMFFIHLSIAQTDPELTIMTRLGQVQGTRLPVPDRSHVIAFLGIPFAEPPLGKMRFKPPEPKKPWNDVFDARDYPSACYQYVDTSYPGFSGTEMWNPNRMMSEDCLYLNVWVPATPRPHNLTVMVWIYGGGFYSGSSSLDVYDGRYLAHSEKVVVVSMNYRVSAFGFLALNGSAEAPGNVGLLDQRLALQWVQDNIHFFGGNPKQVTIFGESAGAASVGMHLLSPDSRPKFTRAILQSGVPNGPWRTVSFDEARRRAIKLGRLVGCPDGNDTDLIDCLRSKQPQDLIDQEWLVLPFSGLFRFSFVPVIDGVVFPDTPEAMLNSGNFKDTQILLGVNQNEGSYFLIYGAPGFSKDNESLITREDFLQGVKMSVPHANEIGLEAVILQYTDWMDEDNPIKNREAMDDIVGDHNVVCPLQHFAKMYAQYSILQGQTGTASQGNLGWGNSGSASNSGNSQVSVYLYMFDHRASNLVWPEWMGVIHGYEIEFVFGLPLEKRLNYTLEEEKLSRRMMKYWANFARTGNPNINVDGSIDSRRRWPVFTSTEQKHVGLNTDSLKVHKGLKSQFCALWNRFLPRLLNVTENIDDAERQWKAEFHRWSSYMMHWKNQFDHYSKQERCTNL

Q: With `Cc1[nH]nc2c1C(c1ccc([N+](=O)[O-])cc1)c1c(nc3c(c1N)CCCC3)O2` (stereo not given) as the molecule, how does the pIC50 [1] read?
A: Its pIC50 is 5.24.

Q: And the pIC50 [2]?
A: Its pIC50 is 5.56.

Q: And the Ratio IC50 [3]?
A: The Ratio IC50 was 0.47.

Q: And the inhibition [4]?
A: The inhibition was 24.9%.

Q: What about the inhibition [5] of the same molecule?
A: The inhibition was 37.9%.

Q: And the inhibition [6]?
A: Its inhibition is 66.8%.

Q: And the inhibition [7]?
A: Its inhibition is 75.1%.

Q: What about the inhibition [8] of the same molecule?
A: The inhibition was 90.3%.

Q: What about the inhibition [9] of the same molecule?
A: Its inhibition is 92.6%.

Q: What about the inhibition [10] of the same molecule?
A: Its inhibition is 93.2%.

Q: With `Cc1[nH]nc2c1C(c1ccc(Br)cc1)c1c(nc3c(c1N)CCCC3)O2` (stereo not given) as the molecule, how does the pIC50 [1] read?
A: Its pIC50 is 5.74.

Q: And the pIC50 [2]?
A: The pIC50 was 4.93.

Q: What about the Ratio IC50 [3] of the same molecule?
A: The Ratio IC50 was 6.47.

Q: And the inhibition [4]?
A: The inhibition was 13.1%.

Q: What about the inhibition [5] of the same molecule?
A: The inhibition was 17.4%.

Q: What about the inhibition [6] of the same molecule?
A: Its inhibition is 37.9%.

Q: What about the inhibition [7] of the same molecule?
A: The inhibition was 43.1%.

Q: And the inhibition [8]?
A: Its inhibition is 58.5%.

Q: And the inhibition [9]?
A: The inhibition was 60.5%.

Q: What about the inhibition [10] of the same molecule?
A: Its inhibition is 69.9%.

Q: With `Cc1ccc(C2c3c(n[nH]c3C)Oc3nc4c(c(N)c32)CCCC4)c(C)c1` (stereo not given) as the molecule, how does the pIC50 [1] read?
A: The pIC50 was 6.54.

Q: What about the pIC50 [2] of the same molecule?
A: The pIC50 was 4.41.

Q: What about the Ratio IC50 [3] of the same molecule?
A: The Ratio IC50 was 135.

Q: And the inhibition [7]?
A: The inhibition was 13.3%.

Q: And the inhibition [8]?
A: The inhibition was 44.8%.

Q: What about the inhibition [9] of the same molecule?
A: The inhibition was 49.7%.

Q: What about the inhibition [10] of the same molecule?
A: Its inhibition is 51.9%.

Q: What does the source list for `COc1ccc2c3c1O[C@H]1C[C@@H](O)C=C[C@@]31CCN(C)C2`?
A: inhibition [4]: 11.1%; inhibition [5]: 21%; inhibition [6]: 55.2%; inhibition [7]: 63.9%; inhibition [10]: 97%

Q: What does the source list for `Cc1[nH]nc2c1C(c1c(Cl)cccc1[N+](=O)[O-])c1c(nc3c(c1N)CCCC3)O2` (stereo not given)?
A: pIC50 [1]: 5.75; pIC50 [2]: 5.74; Ratio IC50 [3]: 1.04; inhibition [4]: 37.6%; inhibition [5]: 52.1%; inhibition [6]: 66.2%; inhibition [7]: 85.3%; inhibition [8]: 86.5%; inhibition [9]: 94.3%; inhibition [10]: 98.7%

Q: Which results are given for `Cc1[nH]nc2c1C(c1cc([N+](=O)[O-])ccc1Cl)c1c(nc3c(c1N)CCCC3)O2` (stereo not given)?
A: pIC50 [1]: 5.98; pIC50 [2]: 5.60; Ratio IC50 [3]: 2.4; inhibition [4]: 5.53%; inhibition [5]: 10.2%; inhibition [6]: 13.9%; inhibition [7]: 21.6%; inhibition [8]: 35.6%; inhibition [9]: 54.2%; inhibition [10]: 71.9%

Q: With `COc1ccc(C2c3c(n[nH]c3C)Oc3nc4c(c(N)c32)CCCC4)c(OC)c1` (stereo not given) as the molecule, how does the pIC50 [1] read?
A: Its pIC50 is 6.59.

Q: What about the pIC50 [2] of the same molecule?
A: Its pIC50 is 4.51.

Q: And the Ratio IC50 [3]?
A: Its Ratio IC50 is 120.

Q: What about the inhibition [5] of the same molecule?
A: Its inhibition is 17.8%.

Q: What about the inhibition [6] of the same molecule?
A: The inhibition was 37.1%.

Q: What about the inhibition [7] of the same molecule?
A: Its inhibition is 43%.

Q: And the inhibition [8]?
A: Its inhibition is 55.8%.

Q: What about the inhibition [9] of the same molecule?
A: The inhibition was 62.8%.

Q: And the inhibition [10]?
A: The inhibition was 80.8%.

Q: What does the source list for `Cc1[nH]nc2c1C(c1ccc(Cl)cc1)c1c(nc3c(c1N)CCCC3)O2` (stereo not given)?
A: pIC50 [1]: 5.78; pIC50 [2]: < 4.17; Ratio IC50 [3]: > 41; inhibition [4]: 20.8%; inhibition [5]: 23%; inhibition [6]: 23.4%; inhibition [7]: 27.9%; inhibition [8]: 31.7%; inhibition [9]: 45.8%; inhibition [10]: 46.9%

Q: Which results are given for `Cc1[nH]nc2c1C(c1ccc(-c3ccccc3)cc1)c1c(nc3c(c1N)CCCC3)O2` (stereo not given)?
A: pIC50 [1]: 7.36; pIC50 [2]: < 4.21; Ratio IC50 [3]: > 1390; inhibition [11]: 34.4%; inhibition [12]: 43%; inhibition [8]: 11.8%; inhibition [9]: 14.1%; inhibition [10]: 20.6%

Q: With `CSc1ccc(C2c3c(n[nH]c3C)Oc3nc4c(c(N)c32)CCCC4)cc1` (stereo not given) as the molecule, how does the pIC50 [1] read?
A: Its pIC50 is 7.24.

Q: And the pIC50 [2]?
A: Its pIC50 is under 4.18.

Q: And the Ratio IC50 [3]?
A: Its Ratio IC50 is over 1140.

Q: And the inhibition [11]?
A: Its inhibition is 30.4%.

Q: What about the inhibition [12] of the same molecule?
A: The inhibition was 36.9%.

Q: What about the inhibition [4] of the same molecule?
A: Its inhibition is 0.11%.

Q: What about the inhibition [5] of the same molecule?
A: The inhibition was 10.1%.

Q: And the inhibition [6]?
A: The inhibition was 23.7%.

Q: What about the inhibition [7] of the same molecule?
A: The inhibition was 31%.

Q: And the inhibition [8]?
A: The inhibition was 36.6%.

Q: What about the inhibition [9] of the same molecule?
A: The inhibition was 44.5%.

Q: What about the inhibition [10] of the same molecule?
A: The inhibition was 46.7%.

Q: With `COc1ccc2ccccc2c1C1c2c(n[nH]c2C)Oc2nc3c(c(N)c21)CCCC3` (stereo not given) as the molecule, how does the pIC50 [1] read?
A: Its pIC50 is 6.89.

Q: And the pIC50 [2]?
A: The pIC50 was 4.95.

Q: And the Ratio IC50 [3]?
A: Its Ratio IC50 is 87.3.

Q: And the inhibition [11]?
A: Its inhibition is 12.6%.

Q: What about the inhibition [12] of the same molecule?
A: Its inhibition is 16.1%.

Q: And the inhibition [4]?
A: The inhibition was 2.86%.

Q: What about the inhibition [5] of the same molecule?
A: The inhibition was 7.31%.

Q: And the inhibition [6]?
A: The inhibition was 25.1%.

Q: And the inhibition [7]?
A: Its inhibition is 47.9%.

Q: What about the inhibition [8] of the same molecule?
A: The inhibition was 51.9%.

Q: What about the inhibition [9] of the same molecule?
A: Its inhibition is 63%.

Q: What about the inhibition [10] of the same molecule?
A: The inhibition was 70%.

Q: What does the source list for `Cc1[nH]nc2c1C(c1cccnc1)c1c(nc3c(c1N)CCCC3)O2` (stereo not given)?
A: pIC50 [1]: 6.48; pIC50 [2]: 5.37; Ratio IC50 [3]: 12.9; inhibition [11]: 6.61%; inhibition [12]: 13.1%; inhibition [4]: 18.2%; inhibition [5]: 41.6%; inhibition [6]: 53.9%; inhibition [7]: 57.1%; inhibition [8]: 72%; inhibition [9]: 74.2%; inhibition [10]: 84.8%

Q: What does the source list for `Cc1[nH]nc2c1C(c1ccccc1)c1c(nc3c(c1N)CCCC3)O2` (stereo not given)?
A: pIC50 [1]: 5.91; pIC50 [2]: 4.44; Ratio IC50 [3]: 29.3; inhibition [4]: 5.38%; inhibition [5]: 10.7%; inhibition [6]: 13.6%; inhibition [7]: 23.9%; inhibition [8]: 30.7%; inhibition [9]: 52.5%; inhibition [10]: 72.9%
